T cruzi repl: T. cruzi replication inhibition; T. cruzi beta-gal in NIH3T3, luminescence, 90 h; inhibition, % (concentration not given with the values); hit rate 1.4% among 300,000;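 active = mean inhibition across valid replicates above about 55%, limit read from the data; inconclusive = mean below that limit but half or more replicates reach it; inactive = mean below it, under half of replicates reach it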;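 also: signal also drops with host cell toxicity which is not excluded here; 0% = plate median of DMSO wells and 100% = zero luminescence signal; higher percent means less beta-gal luminescence so fewer parasites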
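Read-out: Parasite load inhibition, % | Test system: Mouse NIH/3T3 fibroblasts infected with β-gal-expressing T. cruzi Tulahuen C4 | Amount: 5,000 cells/well | Medium: DMEM, 2% fetal bovine serum | Signal: GalScreen β-gal luminescence, detergent lysis, 60 min | Timing: 3 h attach, ≥90 h co-culture | Also added: Tulahuen C4 trypomastigotes, 5000/well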
Calb FLC: C. albicans growth modulation with fluconazole. C. albicans CaCi-2 + fluconazole, Alamar Blue growth, 48 h. growth inhibition, % (test concentration not listed). hit rate 0.57% among 300,000;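 active = growth inhibition above about 58% in most replicates, limit read from the data, passing the limit was not always enough; inconclusive = exactly half the replicates above a set limit; inactive = most replicates below a set limit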;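 also: all wells also contain fluconazole at 8 µg/ml as a sub-toxic cotreatment; 0% = median of DMSO wells and 100% = median of geldanamycin control wells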
SKKanGAS inh: inhibitors of SKKanGAS S. pyogenes growth in kanamycin (SK-promoter or general growth effect) | BacTiter-Glo, 6 h | inhibition, % at 7.5 µM | hit rate 1.3% among 300,000 | AID 1662;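 active = mean replicate score, as percent of positive control median, at least 50; inconclusive = mean below 50 but one replicate at or above 50; inactive = mean and every replicate below 50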;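 also: strain carries kanamycin resistance gene driven by streptokinase promoter and grows in 40 µg/ml kanamycin; loss of luminescence reflects streptokinase promoter inhibition or plain growth inhibition; 0% = median of DMSO wells and 100% = positive control at its reference dose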
Beta apoptosis: blocks beta cell apoptosis; INS-1E cytokine-induced death, ATP luminescence, 48 h; percent of positive-control rescue, neutral wells zero; protection from apoptosis, % (concentration not given with the values); hit rate 0.8% among 300,000; AID 435005;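 active = Every replicate reaches about 75%, or at least half do and their mean reaches it too, limit read from the data; inconclusive = At least half of replicates reach the limit but their mean does not; inactive = Under half of replicates reach the limit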;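 also: 0% = cytokine-treated negative control wells and 100% = positive control rescue; higher means more ATP so stronger rescue from cytokine killing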
CSC inhib: blocks cancer stem cells; cancer stem cell-like cells viability, luminescence; hit rate 1.1% among 300,000; AID 2717; inhibition, % at 7.5 µM; in the data active = inhibition above about 75%; inconclusive = no clear call, values can overlap the other calls; tested in HMLE shEcad cells
Mdm2-MdmX inh: inhibitors of human Mdm2/MdmX interaction; O15151+Q00987; SaOS-2 split-luciferase Mdm2/MdmX complementation, luminescence; inhibition, % at 8 µM; hit rate 3% among 330,000;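 active = inhibition of at least 50% at 8 µM in the primary screen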
Mdm2 MdmX conf: confirmation of human Mdm2/MdmX interaction inhibitors; Mdm2-MdmX binding, luminescent assay; inhibition, % at 8 µM; hit rate 55% among 10,000; shares compounds with Mdm2-MdmX inh; AID 489028; in the data active = inhibition above about 40%
FLuc counter: counter-screen for Mdm2/MdmX inhibitors: full-length luciferase; shares compounds with Mdm2-MdmX inh; SaOS-2 full-length luciferase counterscreen, luminescence; inhibition, % at 8 µM; hit rate 77% among 6,200; AID 504607;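 active = mean inhibition at 8 µM reaching about 37%, which flags the compound as non-specific, limit read from the data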;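 also: p53-null SaOS-2 cells with luciferase driven by a doxycycline-inducible promoter; compound on cells about two nights before reading with doxycycline added after day one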
Starred values were filed as active, the others as inactive; ? = inconclusive; . = not tested or not shown. A selection: hits, their analogues and other compounds. The true share with any hit is near 5.7%.

SMILES | T cruzi repl | Calb FLC | SKKanGAS inh | Beta apoptosis | CSC inhib | Mdm2-MdmX inh | Mdm2 MdmX conf | FLuc counter
CCc1cc2cc3c(cc2nc1SCC(=O)Nc1c[nH]c(=O)[nH]c1=O)OCO3 | -24 | 15 | -1 | 1 | 13 | 30 | . | .
CCCCN(C(=O)/C=C/c1ccco1)c1c(N)n(CCC)c(=O)[nH]c1=O | -11 | 4 | 10 | -5 | -8 | 2 | . | .
CSc1nc2sc3c(c2c(=O)[nH]1)CCC3 | -5 | -6 | 4 | 6 | -15 | 0 | . | .
Cn1c(=O)c2c([nH]c(OCc3ccc(Cl)cc3Cl)[n+]2Cc2ccc(F)cc2)n(C)c1=O | -1 | 11 | 9 | 6 | 2 | 57* | 13 | .
COc1ccc(Nc2nc(OC)nc(OC)n2)cc1 | -4 | 9 | -2 | . | -5 | -3 | . | .
O=C(CSc1nnc(-c2ccccc2)n1Cc1ccccc1)NNC(=O)c1ccccc1O | -7 | -4 | 7 | . | . | 34 | . | .
O=C(Nc1c2c(nn1-c1ccccc1)CS(=O)C2)c1ccc2c(c1)OCO2 (stereo not given) | -12 | -5 | -6 | 0 | -18 | -4 | . | .
CCOC(=O)c1cc(S(=O)(=O)N2CCCC2)cn1C | -23 | 6 | -2 | -6 | 7 | 12 | . | .
O=C(NCCSc1ccccc1)c1ccc(CN2CCOCC2)cc1 | -5 | -2 | -9 | 3 | 22 | -93 | . | .
CCOC(=O)C(C)N1C(=O)S/C(=C/c2ccc3c(c2)n(C)c(=O)n3C)C1=O (stereo not given) | -2 | -3 | 1 | -17 | 6 | 51* | 19 | .
Cc1ccc(NC(=O)c2cc(C)n(-c3ccccc3)c2C)cc1 | 2 | 15 | -1 | 6 | 16 | 77* | 84* | 41*
CC(C)C[C@H](NC(=O)c1nc[nH]c1C(=O)N[C@@H](CC(C)C)C(=O)OC(C)(C)C)C(=O)OCc1ccccc1 | 52 | 14 | 58* | ? | 46 | 64* | -11 | .
O=C(CCCn1c(=S)[nH]c2cc3c(cc2c1=O)OCO3)N1CCN(c2ccccc2)CC1 | 23 | 31 | -9 | 6 | -14 | 22 | . | .
CCOc1ccc2oc(C(=O)OC(C(=O)NC(N)=O)C(C)C)c(C)c2c1 (stereo not given) | 5 | 0 | 12 | -12 | -1 | -7 | . | .
O=C(N/N=C\c1c(O)ccc2ccccc12)c1ccc(Cn2cccn2)o1 | 14 | 20 | 108* | 79* | 30 | 75* | 74* | 25
O=C(CN1c2ccccc2Sc2ccccc21)N/N=C/c1ccc(Cl)cc1 | . | -8 | 12 | 11 | 62 | 71* | 1 | .
O=S(=O)(Nc1ccc(Cl)cc1)c1ccc(N2CCOCC2)c(NC(=S)NC2CC2)c1 | 4 | 26 | . | 9 | 2 | -18 | . | .
Cc1ccc(C(=O)Nc2nc(-c3ccccn3)cs2)cc1S(=O)(=O)N1CCOCC1 | . | . | . | 90* | . | 89* | 81* | 23
CC(C)c1nc(SCC(=O)NC2CCCC2)c2ccccc2n1 | 11 | -10 | 18 | 0 | 1 | 13 | . | .
Cc1ccccc1NC(=O)CSc1ccsc1[N+](=O)[O-] | -6 | -1 | 7 | -13 | 1 | -3 | . | .
NC(=O)C1CCN(c2ncc(C(F)(F)F)cc2Cl)CC1 | -16 | 12 | -6 | 1 | -13 | -30 | . | .
CC(C)CC(=O)Nc1nc(-c2ccc(S(=O)(=O)N3CCOCC3)cc2)cs1 | 9 | -2 | 1 | . | . | -12 | . | .
Cc1cccc(C)c1NC(=S)N(CCCN1CCN(C)CC1)Cc1cccs1 | 12 | -4 | 1 | -9 | -5 | -1 | . | .
COc1cccc(OC)c1C(=O)OCCCOC(=O)c1c(OC)cccc1OC | 9 | 19 | 4 | -6 | -2 | 29 | . | .
Cc1ccc(N2C(=O)c3cccc4c(N)ccc(c34)C2=O)c2cccnc12 | 19 | 1 | -2 | 23 | 51 | 62* | 61* | 80*
SMILES | T cruzi repl | Calb FLC | SKKanGAS inh | Beta apoptosis | CSC inhib | Mdm2-MdmX inh | Mdm2 MdmX conf | FLuc counter
Cc1ccc(NC(=O)c2cc3c(CO)cnc(C)c3oc2=Nc2cccc(C(N)=O)c2)cc1 | 3 | -3 | 4 | 3 | 4 | 78* | 64* | 48*
COc1ccc(NC(=O)c2cc([N+](=O)[O-])ccc2O)cc1 | -22 | 83* | 74* | 57 | 82* | 81* | 76* | 53*
CCCCCc1nc2c(c(=O)c3ccccc3n2C)c(=O)n1Cc1ccc(OC)cc1 | 12 | 13 | 31 | 7 | 9 | 51* | 18 | .
CN(C)CCNC=C(C(=O)Nc1ccc(Cl)cc1Cl)C(=O)Nc1ccc(Cl)cc1Cl | 29 | -7 | 56* | 9 | 78* | 76* | 39 | .
Cc1cc(C)n(-c2ccc(NC(=O)C3CCCCN3Cc3cccc4c3OCO4)cc2)n1 (stereo not given) | 24 | -6 | 2 | . | . | 52* | 64* | 75*
CCN1C(=O)c2cccc3c(NC(=O)c4ccc(S(=O)(=O)N(C)C)cc4)ccc1c23 | 13 | 45 | 0 | -2 | -4 | 59* | 33 | 64*
COCCNC(=O)c1cc(-c2ccccc2)n(Cc2cc(C)no2)n1 | . | . | . | 4 | -9 | 25 | . | .
O=[N+]([O-])c1cc2c(cc1/C=N/Nc1nc(Nc3ccccc3)nc(N3CCCCC3)n1)OCO2 | 41 | -3 | 20 | 10 | 4 | 64* | 42* | 37*
CCOc1cc(/C=C2\SC(N)=NC2=O)ccc1O | -21 | 7 | -16 | 0 | 2 | -10 | . | .
O=C(NNc1c2ccccc2nc2ccccc12)c1ccccc1O | 30 | -14 | 43 | 12 | ? | 37 | . | .
Cc1nn(C(C)(C)C)c(OC(=O)C2CCCC2)c1S(=O)(=O)c1ccccc1 | -2 | 3 | 2 | . | . | . | . | .
COc1ccccc1COCC(O)CNCCc1ccc(C(F)(F)F)cc1 (stereo not given) | 50 | -4 | 4 | 10 | 17 | 20 | . | .
O=C(/C=C/c1ccc(Br)cc1)c1ccc(NC2=NCCCS2)cc1 | 45 | 11 | 11 | 36 | . | 101* | 39 | 77*
COc1ccc(C(=O)Nc2ccc(Oc3nc(C)nc4sc(-c5ccccc5)cc34)cc2)cc1OC | -16 | -7 | 22 | 35 | 37 | 56* | -4 | .
N#C/C(=C/c1cn(CC(=O)O)c2ccccc12)C(=O)Nc1ccccc1 | 3 | -3 | 0 | 3 | 2 | 51* | -16 | .

Compound activity from PubChem BioAssay.
